# In the library only some 4% were active in any assay of this set; here they are far more common.
# Arr AP2 block: inhibitors of human beta-arrestin and AP2 interaction. AID 504490. FITC-arrestin peptide / GST-AP2 beads, flow cytometry; AP2 beta2 appendage carries R879A mutation. inhibition, % at 10 µM. 340,000 compounds, 0.31% hits;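 active = inhibition above a set limit, near 3 SD of compounds lacking own fluorescence, cut at about 54% in these data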;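 also: plate controls were DMSO wells for no effect and 5 µM unlabelled arrestin peptide for full effect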
#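 System: GST-AP2 R879A glutathione beads | Also added: FITC-arrestin peptide, 50 nM | Times: 12 min plus 1 h, RT | Signal: Bead flow cytometry, FITC channel | Buffer or medium: PBS with 0.05% Tween 20 and 0.1% BSA | Read-out basis: Percent drop in bead-associated FITC signal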
# FAS TE block: inhibitors of human fatty acid synthase thioesterase domain | P49327 | recombinant FAS-TE, OMFH fluorogenic substrate, fluorescence endpoint | inhibition, % at 15 µM | 360,000 compounds, 0.67% hits;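 active = compounds whose normalised, plate-corrected inhibition of enzyme fluorescence in the single-dose primary screen is 50% or more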;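 also: 0% = DMSO with enzyme and 100% = substrate without enzyme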
# Cardio protect: myocardial damage modulation in H9c2 cells; protection from H2O2 cell death, % at 20 µM; H9c2 cardiomyocytes, H2O2 injury protection, ATPLite, 2 h; 360,000 compounds, 0.63% hits;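 active = compounds giving at least 50% protection of heart cells from peroxide-induced death in the single-dose screen, raw or plate-pattern-corrected value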;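 also: 0% = DMSO wells with peroxide and 100% = DMSO wells without peroxide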
# hiPSC survival: enhancers of human iPSC single-cell survival | hiPSC single-cell survival, ATPlite luminescence; 100% = ROCK inhibitor wells, 0% = DMSO | survival enhancement, % at 20 µM | 360,000 compounds, 0.044% hits; in the data active = survival enhancement above about 18%;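 also: cells exposed to compounds for 16 hours before the ATP read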
# GRIN3A LBD mod: modulators (binders) of human NR3A ligand-binding domain | NR3A LBD differential scanning fluorimetry, Tm shift; 0% = protein alone, 100% = glycine-bound protein | AID 1259313 | 340,000 compounds, 2.5% hits | Tm shift relative to glycine control, % at 25 µM;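 active = melting temperature shift of at least 10% of the positive control shift, at one fixed dose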
# SENP1 FRET inh: SENP1 (human) catalytic domain inhibition; Q9P0U3; recombinant SENP1 catalytic domain, CyPet-SUMO1-YPet FRET cleavage; inhibition, % at 10 µM; 360,000 compounds, 0.21% hits; AID 624204;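 active = inhibition at least 30% at 10 µM, raw YFP signal under a set limit, fluorescence ratio 0.5 to 1.5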;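 also: 0% = enzyme with DMSO and 100% = no enzyme wells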
#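 Material: hSENP1 catalytic domain, recombinant; medium: Tris pH 8 with BME, BSA, NP40 and catalase; compound: single concentration of 10 µM compound, 0.5% DMSO final; technique: FRET read of cyan and yellow fluorescence; timing: 50 min enzyme reaction, room temperature, light-protected; reagent: SFCypet-SUMO1-SFYpet substrate at 25 nM; control set: no-enzyme low, enzyme-DMSO high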
# Arr-AP2 CP1: inhibitors of human beta-arrestin and AP2 interaction; shares compounds with Arr AP2 block; GST-AP2 beads, FITC arrestin peptide binding, flow cytometry; GST-fused beta2-adaptin appendage, R879A mutant; inhibition, % at 10 µM; 1,300 compounds, 2% hits;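 active = inhibition above a set limit, roughly 3 SD of non-fluorescent compound noise, cut at about 38% in these data; inactive = inhibition at or below that limit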;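 also: loss of bead fluorescence from 50 nM FITC arrestin peptide bound to appendage; 0% = negative control wells and 100% = excess unlabelled arrestin peptide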
# GST GSH counter: disrupts GST binding to glutathione beads, arrestin-AP2 artifact | inhibition, % at 10 µM | 1,300 compounds, 2% hits | GST-fluorescein binding to GSH beads, fluorescence, counter-screen | shares compounds with Arr AP2 block;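 active = inhibition above 50%, about 3 SD of the inhibition seen with non-fluorescent compounds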;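 also: fluorescein maleimide labelled GST captured on 4 micron glutathione beads; higher means more loss of bead fluorescence from quenching or blocked binding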
# Numbers without * were called inactive; / = no result shown.
SMILES,Arr AP2 block,FAS TE block,Cardio protect,hiPSC survival,GRIN3A LBD mod,SENP1 FRET inh,Arr-AP2 CP1,GST GSH counter
CC(Cc1ccccn1)NC(=O)c1ccc(OC2CCN(Cc3ccccn3)CC2)cc1 (centres undefined),62*,-8,0,1,1,-16,11,1
O=C1CCCC/C1=N\Nc1ccc(OCc2ccccc2)cc1,98*,5,-10,-2,-12,3,-2,22
COc1ccc(CC(=O)Nc2cc3oc4ccccc4c3cc2OC)cc1,1,22,-6,0,-2,0,-4,4
O=C(Nc1ccccc1)C1Cc2c(-c3ccc4c(c3)OCO4)ccnc2O1 (centres undefined),/,6,11,-1,/,-2,/,/
Cc1cc(N/N=C/c2cccc(Br)c2)nc2ccccc12,57*,-5,-2,-2,-6,-1,5,0
C=C(C)COc1ccc(-c2ncncc2-c2ccc(Br)cc2)c(O)c1,34,42,1,-1,0,-11,/,/
COc1ccccc1NS(=O)(=O)c1cccc(C(=O)N2CCCCCC2)c1,55*,-3,1,2,-1,0,-4,-7
Cc1ccc(NC(=O)Cn2ncn3c(cc4ccccc43)c2=O)cc1F,66*,10,-4,0,-13,-13,0,-4
CCCCc1ccc(NC(=O)Nc2cnccn2)cc1,1,0,-12,0,-6,0,23,-5
CCCNC(=S)N1CCN(c2nc(-c3cccc(OC)c3)cs2)CC1,-5,17,-4,0,1,-1,/,/
Cn1nc(C(=O)N2CCN(c3ccc(Cl)cc3)CC2)c2c1-c1ccccc1S(=O)(=O)C2,55*,19,1,0,0,-1,-7,-14
O=C1c2ccccc2C(=O)N1c1cccc2cccnc12,58*,-10,0,9,-1,1,-4,-5
O=C(c1ccc(S(=O)(=O)NCc2ccco2)cc1)N1CCN(Cc2ccccc2F)CC1,5,-6,-1,0,-1,-2,0,0
O=CN1CCN(C(C(=O)NC2CCCC2)c2cc3c(cc2[N+](=O)[O-])OCO3)CC1 (centres undefined),60*,-3,-1,1,1,0,14,8
CC12CN3CC(C)(CN(C1)C3c1ccc(Br)cc1O)C2 (centres undefined),23,-4,18,-2,1,0,-7,0
COc1ccc(C(=O)Nc2cc(OC)c(NC(=O)Nc3ccccc3)cc2OC)cc1,/,19,27,-2,/,-36,/,/
CCOC(=O)CNC(=O)c1sc(NC(=O)/C=C/c2ccccc2)nc1C,-3,-12,1,0,-1,1,/,/
COc1ccc(-c2nnc(SCc3ccccc3F)o2)cc1OC,84*,10,0,8,1,4,22,/
Cc1cc(C)c2nc(C)cc(N/N=C/c3ccc(O)cc3)c2c1,-9,0,-20,-1,5,-60,/,/
O=C(Nc1ccc(C(=O)O)cc1)/C(=C\c1ccc2c(c1)OCO2)NC(=O)c1ccc(Br)cc1,26,3,1,-1,0,-12,/,/
COCC(=O)Nc1nc2n(n1)C(c1ccc(Cl)cc1)CC(c1ccc(OC)cc1)N2 (centres undefined),80*,0,-9,-2,5,6,2,-3
COC(=O)C[C@@H]1C=C[C@H](NC(=O)Nc2ccc(F)cc2)[C@@H](CO)O1,/,/,/,/,/,2,/,/
Cn1c(=O)n(C)c2cc(N3CCCCC3)c(NC(=O)c3cccc(Cl)c3)cc21,7,11,9,1,-9,-19,-6,-4
CCOc1ccc(N2CC(C(=O)Nc3cccc(S(=O)(=O)N4CCOCC4)c3)CC2=O)cc1 (centres undefined),/,-7,-7,1,/,1,/,/
O=[N+]([O-])c1ccc(CN2CCN(c3ccc4ccccc4n3)CC2)cc1,54*,22,-10,-2,-7,-1,-2,2
SMILES,Arr AP2 block,FAS TE block,Cardio protect,hiPSC survival,GRIN3A LBD mod,SENP1 FRET inh,Arr-AP2 CP1,GST GSH counter
COc1cccc(C(=O)C(=O)N2CCN(C(=O)OCc3ccccc3)CC2)c1,/,/,/,/,/,2,/,/
Cc1nn2cc(-c3ccccc3)nc2[nH]c1=O,16,-11,19,2,0,7,/,/
O=C(NCc1ccccc1Cl)c1cnccc1C(F)(F)F,55*,-3,6,0,12*,-2,-4,-9
COC(=O)c1ccccc1N/C=C1\CCc2c(c(C)nn2-c2ccccn2)C1=O,56*,18,10,-1,-1,-133,55*,15
COc1cccc(-c2nc(-c3ccc(NC(=O)c4cccnc4)cc3)no2)c1,20,6,34,-2,-6,3,/,/
COc1ccc(CN(Cc2cc3cc(OC)c(OC)cc3[nH]c2=O)C(=O)NC2CCCCC2)cc1,2,7,8,2,0,-3,9,-3
COC(=O)C1CCC(=O)N1C(c1ccc(OC)cc1)c1cc(OC)c(OC)c(OC)c1 (centres undefined),-4,-6,1,-2,-1,1,/,/
O=C(/C=C/c1ccccc1[N+](=O)[O-])NCCCN1CCCC1=O,57*,-7,0,0,1,1,0,-7
NNC(=O)c1cc(O)c(O)c(O)c1,11,-4,2,-1,0,0,23,7
Nc1nc(-c2ccccc2)nc2sc3c(c12)CCCC3,65*,16,-15,-2,14*,0,21,-3
COc1cc(C(=O)NC2CCCCC2)ccc1OCc1ccc(Cl)cc1Cl,106*,0,-5,-2,1,3,-8,-2
O=C(Cc1ccccc1[N+](=O)[O-])N1CCN(c2ccccc2F)CC1,61*,-8,6,1,-6,2,1,4
COc1ccccc1C(C)Nc1nc(-c2cccnc2)nc2ccccc12 (centres undefined),-2,12,8,0,-16,-3,/,/
O=C(NNc1cccc(Cl)n1)c1ccccc1CC[N+](=O)[O-],55*,-3,14,-4,-1,-2,4,-7
CC(NC(=O)c1cc(S(=O)(=O)N2CCOCC2)ccc1N1CCCC1)c1ccc(Cl)c(Cl)c1 (centres undefined),-7,36,5,0,2,-2,13,-1

# Screens (PubChem)
